The nature of data set [1]: Cytotoxicity against mouse B16-F1 cells at 100 uM after 48 hrs by MTT assay relative to control in presence of 1-phenyl-2-thiourea. In kind it is functional. (In general: Tetrazolium dyes change colour on reduction, which living cells bring about.)
The nature of data set [2]: Cytotoxicity against mouse B16-F1 cells at 100 uM after 48 hrs by MTT assay relative to control in presence of N-acetyl-L-cysteine. The class given is functional.
Data set [3] can be described thus: Cytotoxicity against mouse B16-F1 cells at 100 uM after 48 hrs by MTT assay relative to control. In kind it is functional.
Data set [4] can be described thus: Cytotoxicity against mouse B16-F1 cells after 48 hrs by MTT assay. In kind it is functional, cell-based.
In data set [5] the test system is glutathione S-transferase. Description: Stability assessed as half life at pH 7.4 in presence of rat glutathione S-transferase in liver cytosol. In kind it is physicochemical. Put shortly:
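The GSH reaction was run at pH 7.4 with and without rat liver cytosol, which served as the glutathione S-transferase source. t1/2 was derived from the time course of reaction with GSH.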

In data set [6] the test system is glutathione S-transferase. As to the kind of experiment: Stability assessed as half life at pH 7.4 in presence of rat glutathione S-transferase. The class given is ADME.
Data set [7] concerns glutathione S-transferase. As to the kind of experiment: Stability assessed as half life in presence of rat glutathione S-transferase. In kind it is ADME.
Data set [8] relates to glutathione S-transferase. Description: Stability assessed as half life at pH 8 in presence of rat glutathione S-transferase. In kind it is ADME.
Substrate in data set [9]: O=C(O)CCSc1ccc(O)cc1
As to the kind of experiment: (§1) Ratio of Kcat to Km of mushroom tyrosinase. The note with it: Agaricus bisporus. Summed up:
(§2)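 Mushroom tyrosinase kinetics were run by measuring the initial rate of enzyme-catalyzed o-quinone formation over increasing substrate concentrations. Km and Vmax were derived from these rates, and kcat and kcat/Km were calculated from them.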

Substrate in data set [10]: COc1ccc(O)cc1
The data set is described as §1. The note with it: Agaricus bisporus. Put shortly: as §2

Substrate in data set [11]: O=C(O)CSc1ccc(O)cc1
The data set is described as §1. The note with it: Agaricus bisporus. Put shortly:
as §2

Substrate in data set [12]: O=C(O)CCSc1ccc(O)cc1
As to the kind of experiment: (§3) Activity of mushroom tyrosinase assessed as o-quinone formation. The note with it: Agaricus bisporus. Put shortly: as §2

Substrate in data set [13]: COc1ccc(O)cc1
The data set is described as §3. The note with it: Agaricus bisporus. Summed up: as §2

Substrate in data set [14]: O=C(O)CSc1ccc(O)cc1
The description is as §3. The note with it: Agaricus bisporus. Put shortly: as §2

Bounds are passed on as bounds.

The text below walks through data of ChEMBL document CHEMBL1158479, “Synthesis and preliminary in vitro biological evaluation of 4-[(4-hydroxyphenyl)sulfanyl]but-3-en-2-one, a 4-mercaptophenol derivative designed as a novel bifunctional antimelanoma agent” (J Med Chem, 2009).

`COc1ccc(O)cc1` [MEQUINOL]: the Activity in data set [1] is on record as 78.7%; in data set [2], 60%; in data set [3], 61.3%.

One may read the IC50 as the concentration needed to halve the response being measured. Higher therefore signals a need for much substance. The term half-life denotes the time needed for the level to fall by half in the phase considered. Turning to `Oc1ccc(SSc2ccc(O)cc2)cc1`, the Activity in data set [1] stood at 0%; in data set [2], 22.5%; in data set [3], 0.2%. In data set [4], the IC50 was found to be 21.2 µM. In addition, the half-life in data set [5] was less than 1 min.

In the case of `CC(=O)/C=C/Sc1ccc(O)cc1`, the half-life in data set [6] was found to be 20.5 min; in data set [7], 2.2 min; in data set [8] it was 6.1 min.

As for `CC(=O)/C=C\Sc1ccc(O)cc1`, the half-life in [6] worked out at 38.6 min; in data set [7], 7.24 min; in [8], 18.4 min.

B1: Tyrosinase (Agaricus bisporus), O42713 (protein)
chain: MSLIATVGPTGGVKNRLNIVDFVKNEKFFTLYVRSLELLQAKEQHDYSSFFQLAGIHGLPFTEWAKERPSMNLYKAGYCTHGQVLFPTWHRTYLSVLEQILQGAAIEVAKKFTSNQTDWVQAAQDLRQPYWDWGFELMPPDEVIKNEEVNITNYDGKKISVKNPILRYHFHPIDPSFKPYGDFATWRTTVRNPDRNRREDIPGLIKKMRLEEGQIREKTYNMLKFNDAWERFSNHGISDDQHANSLESVHDDIHVMVGYGKIEGHMDHPFFAAFDPIFWLHHTNVDRLLSLWKAINPDVWVTSGRNRDGTMGIAPNAQINSETPLEPFYQSGDKVWTSASLADTARLGYSYPDFDKLVGGTKELIRDAIDDLIDERYGSKPSSGARNTAFDLLADFKGITKEHKEDLKMYDWTIHVAFKKFELKESFSLLFYFASDGGDYDQENCFVGSINAFRGTAPETCANCQDNENLIQEGFIHLNHYLARDLESFEPQDVHKFLKEKGLSYKLYSRGDKPLTSLSVKIEGRPLHLPPGEHRPKYDHTQARVVFDDVAVHVIN
One may read the Km as the concentration of substrate that gives half-maximal velocity. Usually kcat stands for the number of substrate molecules converted per active site and unit of time at saturation. For B1, the kcat/Km in [9] is 31000; in data set [10] it was 5140; in [11], 20600. Further, the values for the Km in data set [12], in data set [13] and in [14] were 31.5 µM, 46.8 µM and 22.4 µM, respectively. The catalytic constant (kcat) in data set [12] amounted to 0.972 s⁻¹; in data set [13] it was 0.24 s⁻¹; in data set [14] it was 0.461 s⁻¹.
